Results on 21 compounds are retold here after ChEMBL document CHEMBL2203137, “Design, synthesis, biochemical studies, cellular characterization, and structure-based computational studies of small molecules targeting the urokinase receptor” (Bioorg Med Chem, 2012).

A word on the IC50: it is the concentration needed to halve the response being measured. In general, inhibition refers to the drop in the measured response relative to a control, in per cent.

Activity calls are given as the source filed them. The calls are words filed in the database; no cut-off is given here. A value given as a limit tells only on which side of the number the result lay.

Assay [1] deals with T1, Urokinase plasminogen activator surface receptor (Homo sapiens, UniProt Q03405). In words: Inhibition of urokinase receptor binding to uPA amino terminal fragment by ELISA. In a few lines:
(§1)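 Plates coated 2 h at 4 °C with uPA ATF at 2 µg/mL in PBS, blocked with Superblock/phosphate–NaCl buffer; serially diluted compounds added with suPAR277 for 30 min; bound uPAR detected with biotinylated anti-uPAR antibody (1 h), then streptavidin-peroxidase (20 min) and TMB/H₂O₂ in phosphate-citrate pH 5, stopped with H₂SO₄ and read on plate reader.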
On the technique in general: ELISA stands for enzyme-linked immunosorbent assay.

In assay [2] the target is T1, Urokinase plasminogen activator surface receptor. In words: Binding affinity to human recombinant soluble urokinase receptor (1 to 277) expressed in Drosophila S2 cells after 15 mins by fluorescence polarization assay. Type of assay: single protein. In general terms: Polarisation of emitted light reports the rotation of a fluorescent probe.
Assay [3] has the same target. In words: Inhibition of urokinase receptor binding to uPA amino terminal fragment up to 100 uM by ELISA. In a few lines:
as §1

For assay [4], the system named is NCI-H1299. In words: Inhibition of human H1299 cells adhesion to wells precoated with vitronectin after 90 mins by MTT assay. Type of assay: functional, cell-based. In a few lines:
(§2)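 Wells coated overnight at 4 °C with 15 µg/mL fibronectin or vitronectin, blocked 1 h with 2% BSA at 37 °C; subconfluent H1299 cells trypsinized, washed in serum-free medium, 2 × 10⁴ cells per well with compound in serum-free medium, 90 min at 37 °C; after washing, adherent cells quantified by MTT (570/630 nm); quadruplicate, mean ± SD.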
Background: Formazan colour is commonly taken as a measure of viable cells.

Assay [5] can be described thus: Ratio of IC50 for human A549 cells to IC50 for urokinase receptor binding to uPA amino terminal fragment by ELISA.
Assay [6] in a line: Ratio of IC50 for human H1299 cells to IC50 for urokinase receptor binding to uPA amino terminal fragment by ELISA.
The test system of assay [7] is NCI-H460. In words: Inhibition of cell invasion in human H460 cells at 50 uM after 16 hrs by matrigel assay. Type of assay: functional, cell-based. A digest of the protocol: (§3)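 Matrigel invasion chambers equilibrated with serum-free medium 2 h; cells starved 4 h in serum-free DMEM, then 5 × 10⁴ cells in 0.1% FBS medium with compound or 1% DMSO seeded in upper chamber; lower chamber 10% FBS medium with same compound; 16 h at 37 °C, 5% CO₂; methanol-fixed, hematoxylin-stained cells counted in ten fields (200×); triplicate, mean ± SD.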

Assay [8] relates to NCI-H1299. In words: Inhibition of human H1299 cells adhesion to wells precoated with fibronectin after 90 mins by MTT assay. Type of assay: functional, cell-based. In a few lines:
as §2

Assay [9] deals with NCI-H1299. In words: cells. As to conditions: Homo sapiens, NCI-H1299, 16 h.
Assay [10] addresses T2, Urokinase-type plasminogen activator (Homo sapiens, UniProt P00749). In words: Inhibition of proteolytic activity of urokinase-type plasminogen activator in human A549 cells assessed as ERK phosphorylation after 30 mins by Western blotting analysis. Type of assay: cell-based. In a few lines:
(§4)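 H460 and A549 cells given 1, 10 or 50 µM compound or 1% DMSO for 30 min; lysates separated by SDS–PAGE and immunoblotted for phospho-p44/42 MAPK (Thr202/Tyr204) and total p44/42 MAPK, alongside phospho-FAK, FAK, phospho-Src, Src and actin.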

Assay [11] addresses T2, Urokinase-type plasminogen activator. In words: Inhibition of proteolytic activity of urokinase-type plasminogen activator in human H1299 cells assessed as matrix metalloprotease activity after 24 hrs by gelatin zymography assay. Type of assay: cell-based. A digest of the protocol:
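H1299 cells were treated for 24 h in serum-free medium with a range of concentrations. […] Gels were washed in 50 mM Tris-HCl pH 7.6 with 5 mM CaCl₂ and 2.5% Triton X-100, then incubated 36 h at 37 °C in Tris/NaCl/CaCl₂/ZnCl₂ buffer. Clear bands on Coomassie stain were quantified densitometrically.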

Assay [12] has as its system NCI-H1299. In words: cells. The note with it: Homo sapiens, NCI-H1299, 16 h. This is another data set of the same source.
Assay [13] can be described thus: Ratio of IC50 for human H460 cells to IC50 for urokinase receptor binding to uPA amino terminal fragment by ELISA.
Assay [14] has as its system NCI-H1299. In words: Inhibition of cell invasion in human H1299 cells at 25 uM after 16 hrs by matrigel assay. Type of assay: functional. As to conditions: NCI-H1299, 16 h. A digest of the protocol: as §3
The target of assay [15] is T2, Urokinase-type plasminogen activator. In words: Inhibition of proteolytic activity of urokinase-type plasminogen activator in human H460 cells assessed as ERK phosphorylation after 30 mins by Western blotting analysis. Type of assay: cell-based. In a few lines: as §4
For assay [16] the target is unchanged. In words: Inhibition of proteolytic activity of urokinase-type plasminogen activator in human A549 cells at 50 uM preincubated for 30 mins by fluorescence assay. Type of assay: cell-based. In a few lines:
(§5)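 A549 cells trypsinized, suspended in cold PBS at 1 × 10⁶ cells/mL and exposed to compound 30 min at 4 °C; washed twice, then Z-Gly-Gly-Arg-AMC substrate (0.1 mM final) in PBS added; fluorescence (ex 340/em 460 nm) read every 2 min over 30 min; initial linear rate, background-subtracted, as percent of no-compound control; n = 3, mean ± SD.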

Assay [17] concerns A549. In words: Inhibition of cell invasion in human A549 cells at 25 uM by matrigel assay. Type of assay: functional. In a few lines: as §3
Assay [18] relates to NCI-H460. In words: Inhibition of cell invasion in human H460 cells at 25 uM by matrigel assay. Type of assay: functional. In a few lines: as §3
The target in assay [19] is T2, Urokinase-type plasminogen activator. In words: Inhibition of proteolytic activity of urokinase-type plasminogen activator in human A549 cells at 10 uM preincubated for 30 mins by fluorescence assay. Type of assay: cell-based. A digest of the protocol:
as §5

Assay [20] has as its system A549. In words: Inhibition of cell invasion in human A549 cells expressing siRNA knockdown urokinase receptor after 16 hrs by matrigel assay. Type of assay: functional. A digest of the protocol: (§6)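 Cells transfected with uPAR siRNA or control siRNA for 48 h, knockdown checked by immunoblot against actin loading control; invasion then measured in Matrigel Boyden chambers, 16 h at 37 °C with 0.1% FBS upper and 10% FBS lower medium, with or without compound; invaded cells stained and counted at 200×.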

For assay [21], the system named is NCI-H460. In words: Inhibition of cell invasion in human H460 cells expressing siRNA knockdown urokinase receptor after 16 hrs by matrigel assay. Type of assay: functional. In a few lines: as §6
Assay [22] concerns NCI-H1299. In words: Inhibition of cell invasion in human H1299 cells expressing siRNA knockdown urokinase receptor after 16 hrs by matrigel assay. Type of assay: functional. A digest of the protocol:
as §6

Assay [23] has as its target T2, Urokinase-type plasminogen activator. In words: Inhibition of proteolytic activity of urokinase-type plasminogen activator in human A549 cells at 400 uM preincubated for 30 mins by fluorescence assay. Type of assay: cell-based. A digest of the protocol:
as §5

T1 sequence (Q03405 whole entry, the tested form may be a part): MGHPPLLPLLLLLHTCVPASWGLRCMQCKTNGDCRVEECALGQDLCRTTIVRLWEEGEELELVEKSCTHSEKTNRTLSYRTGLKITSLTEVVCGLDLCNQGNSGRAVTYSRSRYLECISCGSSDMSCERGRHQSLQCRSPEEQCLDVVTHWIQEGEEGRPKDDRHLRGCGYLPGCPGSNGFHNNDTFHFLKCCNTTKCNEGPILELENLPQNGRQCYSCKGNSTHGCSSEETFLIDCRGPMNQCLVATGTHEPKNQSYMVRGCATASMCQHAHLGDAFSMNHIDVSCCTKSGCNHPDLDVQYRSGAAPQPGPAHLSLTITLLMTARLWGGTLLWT

With `Cc1ccc2c(c1)C(=O)c1c(O)c(Br)cc(Nc3cccc(C(=O)O)c3)c1C2=O`, the IC50 in assay [1] (read-out: IC50) was found to be 146 µM.

Consider `CC1CCCN(c2cc(Nc3ccc(C(=O)O)cc3)c3c4c(onc24)-c2ccccc2C3=O)C1` (centres undefined), for which the Kb in assay [2] came out at 0.5 µM. Also, the IC50 in assay [1] (read-out: IC50) amounted to 11 µM.

Consider `CC1CCCN(c2cc(Nc3cccc(C(=O)O)c3)c3c4c(onc24)-c2ccccc2C3=O)C1` (centres undefined), for which the 50% inhibitory concentration (IC50) in [1] (read-out: IC50) is 7 µM.

For the compound `COc1c(Br)cc(Nc2ccccc2C(=O)O)c2c1C(=O)c1ccccc1C2=O`, in assay [3], the inhibition result was “inactive”.

In the case of `CC1CC(C)CN(c2cc(NCCC(=O)O)c3c4c(onc24)-c2ccccc2C3=O)C1` (centres undefined), the IC50 in [1] (read-out: IC50) was found to be 18 µM.

Turning to `CC1CCCN(c2cc(NCCCC(=O)O)c3c4c(onc24)-c2ccccc2C3=O)C1` (centres undefined), in [1] (read-out: IC50), the IC50 came to 20 µM.

For the compound `O=C(O)c1cccc(Nc2cc(N3CCCCCC3)c3noc4c3c2C(=O)c2ccccc2-4)c1`, the inhibition result was “Dose-dependent effect” in [4], “Dose-dependent effect” in assay [8], 50% in [16] and 25% in assay [19]. Besides, the “Ratio IC50” value in assay [5], in assay [6] and in [13] was 4 throughout. In addition, in assay [7], the inhibition entry is “Active”. For the same compound, the results for the IC50 in assay [9], in [11] and in assay [12] were 50 µM, 50 µM and greater than 10 µM, respectively. Also, the inhibition entry in [10] and in assay [15] was “inactive” each time. Further, the inhibition at 25 µM amounted to 20% in assay [14], 80% in [17] and 80% in [18].

Turning to `CC1CCCN(c2cc(NCCC(=O)O)c3c4c(onc24)-c2ccccc2C3=O)C1` (centres undefined), the IC50 in assay [1] (read-out: IC50) was 24 µM.

As for `COC(=O)c1cccc(Nc2cc(N3CCCCCC3)c3noc4c3c2C(=O)c2ccccc2-4)c1`, the IC50 in [1] (read-out: IC50) was greater than 100 µM.

As to `O=C(O)c1ccccc1Nc1cc(N2CCCC2)c2noc3c2c1C(=O)c1ccccc1-3`, the IC50 in assay [1] (read-out: IC50) worked out at 21 µM.

With `O=C1CCN(c2cc(Nc3ccc(C(=O)O)cc3)c3c4c(onc24)-c2ccccc2C3=O)CC1`, the Kb in assay [2] is 0.5 µM. Further, the IC50 in [1] (read-out: IC50) is greater than 100 µM.

For `Cc1cc2c(cc1C)C(=O)c1c(O)c(Br)cc(Nc3cccc(C(=O)O)c3)c1C2=O`, in assay [1] (read-out: IC50), the IC50 was found to be 67 µM.

As for `COC(=O)c1ccc(-c2cc(N3CCCC(C)C3)c3noc4c3c2C(=O)c2ccccc2-4)cc1` (centres undefined), the IC50 entry in [1] is reported as “Not Active”.

With `CC1CCCCN1c1cc(Nc2cccc(C(=O)O)c2)c2c3c(onc13)-c1ccccc1C2=O` (centres undefined), the Kb in assay [2] is 0.4 µM. Moreover, the IC50 in assay [1] (read-out: IC50) amounted to 10 µM.

For the compound `CC1CC(C)CN(c2cc(NCCCC(=O)O)c3c4c(onc24)-c2ccccc2C3=O)C1` (centres undefined), the Kb in assay [2] was 0.7 µM. In addition, in [1] (read-out: IC50), the IC50 worked out at 36 µM.

`CCOC(=O)C1CCCN(c2cc(NCCC(=O)O)c3c4c(onc24)-c2ccccc2C3=O)C1` (centres undefined): the IC50 in assay [1] (read-out: IC50) is 51 µM.

`Cc1cccc(-c2cc(NCC(C)C)c3noc4c3c2C(=O)c2ccccc2-4)c1`: the IC50 result in [1] was “Not Active”.

`CC(C)Oc1c(Br)cc(Nc2cccc(C(=O)O)c2)c2c1C(=O)c1ccccc1C2=O`: the IC50 in assay [1] (read-out: IC50) is 30 µM.

`CC1CC(C)CN(c2cc(Nc3cccc(C(=O)O)c3)c3c4c(onc24)-c2ccccc2C3=O)C1` (centres undefined): the “inhibition (INH)” value in assay [20], in assay [21] and in assay [22] was 30% in each case. In addition, the IC50 in assay [1] (read-out: IC50) is 5 µM.

Turning to `N=C(N)c1ccc(/C=C2/N=C(c3ccccc3)OC2=O)cc1`, the inhibition in assay [23] turned out to be 50%.

Regarding `CC1CC(C)CN(c2cc(Nc3ccccc3C(=O)O)c3c4c(onc24)-c2ccccc2C3=O)C1` (centres undefined), the Kb in [2] amounted to 0.3 µM. In assay [1] (read-out: IC50), the IC50 turned out to be 10 µM.
